The list is not random: actives were taken first. Their share in the collection is about 3.1%.
PolyA inhibitor – inhibitors of polyadenylation in S. cerevisiae. S. cerevisiae SKY197-pL101 polyadenylation reporter, beta-gal luminescence; efflux-impaired pdr1/pdr3 knockout yeast; score 100 = 6 SD above DMSO. activity score, % at 12 µM. 300,000 tested, 0.02% active. AID 1875;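 active = lowest replicate activity score at least 50, where 100 means six control SD above control mean; inconclusive = lowest score under 50 but half or more replicates reach 50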;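 note: yeast exposed to compound for 9 h at 30 °C; higher score means more reporter readthrough which indicates perturbed polyadenylation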
Calb FLC – affects C. albicans growth with fluconazole. C. albicans CaCi-2 (fluconazole-resistant clinical isolate) + fluconazole, Alamar Blue growth, 48 h. growth inhibition, % (no concentration beside the values). 300,000 tested, 0.57% active. AID 1979;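 active = growth inhibition above about 58% in most replicates, limit read from the data, passing the limit was not always enough; inconclusive = exactly half the replicates above a set limit; inactive = most replicates below a set limit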;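 note: all wells also contain fluconazole at 8 µg/ml as a sub-toxic cotreatment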
T cruzi inh – T. cruzi replication inhibition; T. cruzi beta-gal in NIH3T3, luminescence, 90 h; inhibition, % (concentration not given with the values); 300,000 tested, 1.4% active; AID 1885;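 active = mean inhibition across valid replicates above about 55%, limit read from the data; inconclusive = mean below that limit but half or more replicates reach it; inactive = mean below it, under half of replicates reach it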;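 note: signal also drops with host cell toxicity which is not excluded here; higher percent means less beta-gal luminescence so fewer parasites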
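System – NIH/3T3 host cells with β-galactosidase reporter T. cruzi · Doses – single 50 nL compound addition per well in DMSO · Reagent – 5000 T. cruzi trypomastigotes/well · Medium – Low-serum DMEM with 2% FBS · Timing – ≥90 h infection period, 3 h prior cell attachment · Evaluation – parasite load inhibition, % · Technique – GalScreen luminescence, 60 min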
Beta cell apopt – beta cell apoptosis inhibition. protection from apoptosis, % (test concentration not listed). AID 435005. 300,000 tested, 0.8% active. INS-1E cytokine-induced death, ATP luminescence, 48 h; percent of positive-control rescue, neutral wells zero;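 active = Every replicate reaches about 75%, or at least half do and their mean reaches it too, limit read from the data; inconclusive = At least half of replicates reach the limit but their mean does not; inactive = Under half of replicates reach the limit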;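 note: higher means more ATP so stronger rescue from cytokine killing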
CSC inhib – blocks cancer stem cells; cancer stem cell-like cells viability, luminescence; inhibition, % at 7.5 µM; 300,000 tested, 1.1% active; AID 2717; in the data active = inhibition above about 75%; inconclusive = no clear call, values can overlap the other calls; tested in HMLE shEcad cells
HIF activator – HIF pathway transcriptional activation; 300,000 tested, 0.32% active; AID 1910; activation, % at 7.5 µM (by protocol); U2OS HRE-luciferase reporter, luminescence; normalized: DMSO 0%, desferrioxamine 100%;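 active = mean activation of at least 10% of the iron chelator positive control signal, with at least half of replicates also reaching 10%; inconclusive = mean and replicate majority disagree about reaching 10%; inactive = mean and most replicates under 10%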
Each line names hits and unclear results; the compound was inactive in the other large screens.

O=C(c1cc([N+](=O)[O-])cc([N+](=O)[O-])c1)N1CCCc2ccccc21	T cruzi inh 73.2
CCN(CC)C(=O)c1cc([N+](=O)[O-])cc2c1-c1ccc([N+](=O)[O-])cc1C2=C(C#N)C#N	Beta cell apopt 88.5
COc1ccc(S(=O)(=O)Nc2ccccc2)cc1	none
COc1ccc(-c2csc(Nc3cccc(C)n3)n2)cc1	none (no result: Beta cell apopt)
CCC(=O)N1CCc2cc(S(=O)(=O)NCCC(=O)N3CCN(c4ccccc4)CC3)ccc21	none
CCC1Oc2ccc(C)cc2N(CC(=O)N(Cc2cccnc2)Cc2cccc(F)c2)C1=O (stereo unspecified)	T cruzi inh 59
O=Nc1c(O)n(Cc2ccc(Cl)cc2)c2ccccc12	none
O=c1cc(CN2CC(O)Cc3ccc4ccccc4c32)nc2sccn12 (stereo unspecified)	none
C=CCc1cc(Cl)ccc1OCCCNC(C)C	none
CCOC(=O)c1sc(NC(=O)c2ccccc2)cc1C	none
COc1cccc(C(=O)NCc2ccco2)c1	none (no result: Beta cell apopt, CSC inhib)
CC1CCN(S(=O)(=O)c2ccc3c(c2)C(=NO)c2cc(S(=O)(=O)N4CCC(C)CC4)ccc2-3)CC1	Beta cell apopt 104, CSC inhib 113 (no result: PolyA inhibitor, Calb FLC, T cruzi inh, HIF activator)
CCOc1ccccc1N1CCN(Cc2cccc(OC)c2O)CC1	none
CN(C)CCCNc1ncnc2c1cnn2Cc1ccccc1Cl	none (no result: Beta cell apopt, CSC inhib)
O=C(Nc1nccs1)c1sc2cc(Cl)ccc2c1Cl	Calb FLC inconclusive, T cruzi inh 59
COc1ccc(NS(=O)(=O)c2ccc(O)c([N+](=O)[O-])c2)cc1S(=O)(=O)N1CCCCC1	none (no result: PolyA inhibitor, Calb FLC, T cruzi inh, CSC inhib, HIF activator)
CC(=O)NC12CC3CC(C1)CC(C(=O)N1CCN(c4ncccn4)CC1)(C3)C2	none
CN1C(C(=O)N2CCc3ccccc3C2)=CC(c2ccc(F)cc2)=NS1(=O)=O	none
COc1ccc(NS(=O)(=O)c2ccc(N3CCOCC3)c(N)c2)cc1	Beta cell apopt 76 (no result: PolyA inhibitor, Calb FLC, T cruzi inh, HIF activator)
CS(=O)(=O)N(CC(=O)NCCSCc1ccccc1)c1ccccc1F	none (no result: Beta cell apopt)
Cc1nc(OCc2ccccc2)c2ccccc2n1	none
CCn1nc(C)c(CN2CCCC(CO)(Cc3ccccc3)C2)c1C (stereo unspecified)	none
O=C(CN(c1cc(Cl)ccc1Cl)S(=O)(=O)c1ccccc1)N1CCOCC1	none (no result: Beta cell apopt)
CCOC(=O)c1c(NC(=O)Cn2cnc([N+](=O)[O-])n2)sc(C)c1C	T cruzi inh 72
O=C(CN1CCCc2ccccc21)NC(=O)NCc1ccccc1	none
Cc1ccc2cc(/C=N/NC(=O)[C@H]3C[C@@H]3c3ccccc3)c(Cl)nc2c1	T cruzi inh 55.5
C(=N\Nc1nc2ccccc2[nH]1)/c1cccs1	none
Cc1ccc(NC(=O)N2CCC(NC(=O)c3cccc(C)c3)CC2)cc1	HIF activator 150.5 (no result: Beta cell apopt)
S=C(Nc1ccccc1)Nc1ccc2cn[nH]c2c1	none
O=C(Nc1ccc(OC(F)(F)F)cc1)Nc1cccc([N+](=O)[O-])c1	Beta cell apopt 101.9 (no result: CSC inhib)
O=C(Cc1ccccc1)N/N=C/c1ccccc1Cl	Calb FLC 116 (no result: PolyA inhibitor)
CCCOc1cccc(-c2cc(C(=O)NNC(=S)NCC)c3ccccc3n2)c1	Calb FLC 84
CC(C)CCN(C(=O)c1csnn1)C(C(=O)NC1CCCCC1)c1ccc(F)cc1 (stereo unspecified)	none
CCN(CC)C(=O)c1ccc(S(=O)(=O)N2CCC(c3nc4ccccc4s3)CC2)cc1	Beta cell apopt 100 (no result: HIF activator)
O=C(NCc1cccnc1)c1ccc(NC(=O)c2ccc([N+](=O)[O-])cc2)cc1	Beta cell apopt 103.8
CC1c2c([nH]c3ccccc23)CCC1C(=O)O (stereo unspecified)	none
O=[N+]([O-])c1ccc(-[n+]2ccc3ccccc3c2)c([N+](=O)[O-])c1	T cruzi inh 70.6, Beta cell apopt 109.2, CSC inhib 121.1
Cc1cc2nc(C)n(CCCNC(=O)Nc3cccc4ccccc34)c2cc1C	none
Cc1cc(C)c2nc(-c3ccncc3)cc(C(=O)N3CCN(Cc4ccccc4Cl)CC3)c2c1	T cruzi inh 61.1 (no result: Beta cell apopt)
CCCCN(CC)CCCNC(=S)Nc1ccc2nc3n(c(=O)c2c1)CCCCC3	T cruzi inh 56
Cc1onc(-c2ccccc2)c1C(=O)OCC(=O)Nc1ccc2c(c1)OCO2	none
NC(N)=N/N=C/c1ccc2cccc(OCc3ccccc3)c2n1	T cruzi inh 57
CC(C)(C)n1ncc2c(=O)n(Cc3cccc(Cn4cnc5c(cnn5C(C)(C)C)c4=O)c3F)cnc21	Beta cell apopt 86.6 (no result: PolyA inhibitor, Calb FLC, T cruzi inh, CSC inhib, HIF activator)
O=C(NCC(c1cccnc1)N1CCN(c2ccc(F)cc2)CC1)c1ccco1 (stereo unspecified)	T cruzi inh 59.6
Nc1ccc(Br)cc1-c1nc2ccccc2[nH]c1=O	Beta cell apopt 102 (no result: CSC inhib)
CN(C)CCCNc1cc(C(C)(C)C)nc2c(-c3ccc(Cl)cc3)cnn12	Calb FLC 95.5, CSC inhib 107.5
CC(=S)/C=C1\Sc2ccccc2N1C	Calb FLC 116.8, T cruzi inh 69.1
O=[N+]([O-])c1cc(-c2n[nH]c(-c3ccccc3)n2)cc([N+](=O)[O-])c1	T cruzi inh 72
COc1cc(C#Cc2c(-c3cncn3C)n(C)c3ccc(-c4ccc(OC)nc4)cc23)cc(OC)c1	CSC inhib 84 (no result: PolyA inhibitor, Calb FLC, T cruzi inh, HIF activator)
CC(C)c1ccc(NC2CCCN(C(=O)C3=NN(C)C(=O)CC3)C2)cc1 (stereo unspecified)	none
COc1ccc(OC)c(-n2c(CN3CCC(C(N)=O)CC3)nc3ccccc3c2=O)c1	Calb FLC 117.3 (no result: PolyA inhibitor)
O=c1[nH]cnc2c1ncn2[C@@H]1O[C@H](COS(=O)(=O)O)[C@@H](O)[C@H]1O	none (no result: PolyA inhibitor, Calb FLC, T cruzi inh, HIF activator)
O=C(C(Sc1ccccc1)c1ccc(Br)cc1)N1CCOCC1 (stereo unspecified)	none
Cc1cc(C)n2nc(SCc3nnc(SCc4ccccc4Cl)s3)nc2n1	none (no result: Beta cell apopt, CSC inhib, HIF activator)
O=C(c1ccc(CS(=O)c2ccc(F)cc2)o1)N1CCN(C2CCCCC2)CC1 (stereo unspecified)	none
Cc1[nH]c2ccc(F)cc2c1CCN(Cc1cccnc1)C(=S)Nc1ccccc1	T cruzi inh 59.5
Cc1cc(C(=O)N/N=C/c2c(C)[nH]n(-c3ccccc3)c2=O)n[nH]1	none (no result: CSC inhib)
COc1ccc(Br)cc1CN1CCN(Cc2c[nH]c3ccccc23)CC1	Beta cell apopt 78.7
CC(C)(CO)NCc1cccc(OCc2ccc(Cl)cc2)c1	none
CCN1CCC(Nc2ccnc3cc(Cl)ccc23)CC1	none
Cc1nn(CCc2nn[nH]n2)c2nc(-c3ccc(C4CCCCC4)cc3)cc(C(F)(F)F)c12	CSC inhib 110.4
COc1cccc(OC)c1C(=O)Nc1ccncc1	none
